Activity calls are given as the source filed them.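 Rule for the calls, unless noted: active = inhibition above 20% together with a positive visual image hit; inconclusive = visual image hit but inhibition not above 20%; inactive = no visual image hit.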
Tests used:
[1] = inhibitors of TNFa-induced NFkB p65 translocation, primary screen, imaging, HUVEC, MLSMR starter and 10KST1 sets (AID 438); conditions: HUVEC TNFa-induced p65 nuclear translocation; cell count: measured here: nuclei count (cytotoxicity indicator), at 2.08 µM; inhibition: at 2 µM, stronger effect = higher value, 0% TNFa-plus-vehicle, 100% no-TNFa wells;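 note: compound added about 3h40 before a 20 min TNFalpha stimulation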;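 for inhibition: signal is the nuclear over cytoplasmic p65 intensity ratio per well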
[2] = inhibitors of E-selectin induction by TNFa, primary screen, imaging, HUVEC, immunofluorescence, MLSMR starter and 10KST1 sets (AID 487;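 active = visually confirmed hit in the image check and inhibition above 20%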;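 for inhibition: signal is fraction of cell area covered by stained E-selectin grains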;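 for nuclei count: 100% = median nuclei count of all wells on the same plate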); conditions: HUVEC TNFalpha-induced E-selectin immunofluorescence imaging, at 2 µM; inhibition: stronger effect = higher value; nuclei count: measured here: cell number, toxicity
[3] = DUSP6 inhibitors restoring Erk phosphorylation by chemical complementation, primary imaging in DUSP6-transfected HeLa (AID 609;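 active = compounds giving at least 50% inhibition in the cell-based MKP-3 phosphatase rescue imaging test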;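 for inhibition: phospho-Erk level distribution per well compared with pooled transfected vehicle control wells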); conditions: HeLa MKP-3 transfected, phospho-Erk imaging KS statistic, at 10 µM, cells stimulated with TPA for 15 min
[4] = biological target: Dual specificity protein phosphatase 6 (Homo sapiens) (UniProt Q16828); assay: as above; conditions: HeLa MKP-3 transfected, phospho-Erk imaging KS statistic; at 10 µM; stronger effect = higher value; cells stimulated with TPA for 15 min
Dual specificity protein phosphatase 6 (Homo sapiens), sequence (Q16828 whole entry, looked up): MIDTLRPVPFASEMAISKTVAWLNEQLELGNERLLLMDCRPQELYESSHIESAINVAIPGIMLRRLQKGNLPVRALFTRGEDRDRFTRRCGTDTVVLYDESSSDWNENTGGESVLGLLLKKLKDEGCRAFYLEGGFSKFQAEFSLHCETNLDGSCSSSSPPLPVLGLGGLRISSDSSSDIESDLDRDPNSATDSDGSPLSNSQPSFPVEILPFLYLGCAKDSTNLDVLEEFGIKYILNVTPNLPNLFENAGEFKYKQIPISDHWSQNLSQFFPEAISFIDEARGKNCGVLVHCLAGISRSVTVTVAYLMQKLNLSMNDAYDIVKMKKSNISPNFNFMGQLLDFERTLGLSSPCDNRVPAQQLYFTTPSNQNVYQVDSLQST

[5] = biological target: Voltage-gated potassium channel subunit beta-2 (Rattus norvegicus) (UniProt P62483); assay: KvBeta enzyme negative modulators, primary screen, biochemical, NADPH fluorescence (AID 622;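 active = fluorescence slope higher than the sample average by over 3 SD, cut at about -0.22 in these data, passing the limit was not always enough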;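 note: slope of raw intensity against log time taken from 70 to 1610 s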); conditions: recombinant KvBeta, 4-cyanobenzaldehyde reduction, at 10 µM, stronger effect = higher value
Voltage-gated potassium channel subunit beta-2 (Rattus norvegicus), sequence (P62483 whole entry, looked up): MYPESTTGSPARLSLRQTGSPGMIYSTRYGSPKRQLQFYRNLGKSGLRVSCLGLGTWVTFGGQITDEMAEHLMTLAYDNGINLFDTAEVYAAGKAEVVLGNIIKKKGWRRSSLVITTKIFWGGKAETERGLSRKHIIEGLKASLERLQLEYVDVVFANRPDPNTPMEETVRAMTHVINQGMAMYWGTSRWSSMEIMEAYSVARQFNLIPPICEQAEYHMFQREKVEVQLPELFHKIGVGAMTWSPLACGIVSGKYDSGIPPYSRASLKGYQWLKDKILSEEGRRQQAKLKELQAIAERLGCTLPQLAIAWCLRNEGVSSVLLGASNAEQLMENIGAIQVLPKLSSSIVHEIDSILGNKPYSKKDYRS

[6] = biological target: Voltage-gated potassium channel subunit beta-2 (Rattus norvegicus) (UniProt P62483); assay: KvBeta positive modulators, primary screen, biochemical, NADPH fluorescence (AID 623;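 active = NADPH fluorescence slope more negative than the mean of all samples by about 3 SD, 99.7% confidence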;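 note: fluorescence intensity change per second fitted from 20 to 320 s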); conditions: Recombinant KvBeta, NADPH fluorescence decrease slope, 10 min; at 10 µM; stronger effect = lower value
[7] = biological target: Alpha-2C adrenergic receptor (Homo sapiens) (UniProt P18825); assay: modulators of alpha2C/GIRK thallium flux, primary screen, cell-based, HEK293 alpha2C/GIRK1/2 (AID 624;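 active = fluorescence slope after compound addition differing from the mean of all screened samples at 99.7% confidence, in either direction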;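 note: slope of fluorescence ratio to pre-addition baseline per second over 15 to 24 s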); conditions: thallium flux BTC fluorescence, at 10 µM, actives lie on both sides
Alpha-2C adrenergic receptor (Homo sapiens), sequence (P18825 whole entry, looked up): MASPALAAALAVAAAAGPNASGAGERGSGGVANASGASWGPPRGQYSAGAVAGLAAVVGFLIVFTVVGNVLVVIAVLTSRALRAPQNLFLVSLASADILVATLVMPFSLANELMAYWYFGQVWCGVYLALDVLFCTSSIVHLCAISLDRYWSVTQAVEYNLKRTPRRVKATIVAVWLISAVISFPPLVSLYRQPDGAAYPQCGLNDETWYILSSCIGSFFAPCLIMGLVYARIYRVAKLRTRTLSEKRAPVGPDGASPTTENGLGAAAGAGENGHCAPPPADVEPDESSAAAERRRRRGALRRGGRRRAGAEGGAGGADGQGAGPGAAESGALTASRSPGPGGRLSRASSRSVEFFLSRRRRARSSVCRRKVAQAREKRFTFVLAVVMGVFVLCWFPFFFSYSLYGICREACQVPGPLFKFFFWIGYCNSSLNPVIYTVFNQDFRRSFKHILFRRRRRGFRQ

[8] = inhibitors of larval lipid processing in zebrafish, primary screen, whole organism, PED6 fluorescence, gall bladder and intestine (AID 686;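 active = a full or partial loss of lipid-probe fluorescence in the fish gall bladder, intestine or both, judged by eye; inactive = no fluorescence loss, or compound toxic to the fish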;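 note: larvae 5 to 7 days old with five fish per well; signal comes from phospholipase A2 cleavage of quenched PED6 carried via bile; overnight exposure to compound and PED6 before scoring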); conditions: Zebrafish larvae PED6 lipid processing, fluorescence scoring; screened at 20 µM (by protocol)
Outline: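 System: live zebrafish larvae aged 5-7 days, whole organism; measure: graded gall bladder and intestinal fluorescence inhibition per well; incubation: overnight exposure; reagent: ingested quenched lipid PED6 at 100 nM; signal: By-eye fluorescence microscopy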

[9] = inhibitors of Chlamydomonas gravitaxis, primary screen, whole organism, Chlamydomonas reinhardtii, WT vs cilia-less mutant, absorbance, 96-well (AID 463189;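 active = inhibition at or above 50% relative to wild type and mutant plate controls; inactive = inhibition below 50%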;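 note: 0% = wild type cc124 cells in DMSO and 100% = ciliumless bld1 mutant cells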); conditions: OD600 absorbance, 2 days, at 10 µM, stronger effect = higher value
[10] = measured here: cell density z-score
[11] = measured here: nuclear c-Myc green intensity z-score
[12] = measured here: nuclear pErk red intensity z-score, stronger effect = higher value

| Compound | cell count [1] | inhibition [1] | inhibition [2] | nuclei count [2] [%] | z-score [3, 10] | z-score [3, 11] | z-score [3, 12] | inhibition [4] | fluorescence slope [5] | NADPH fluorescence slope [6] | slope [7] | outcome [8] | inhibition [9] |
| --- | --- | --- | --- | --- | --- | --- | --- | --- | --- | --- | --- | --- | --- |
| CCOc1cccc(-c2nn3c(-c4ccco4)nnc3s2)c1 | 591 | -18.9% (inactive) | -310% (inactive) | 153 | -0.574 | -0.476 | -0.496 | -4.27% (inactive) | -0.409 (inactive) | -0.00014 (inactive) | 0.00461 (inactive) | inactive | 17.2% (inactive) |
| CC(C)Cc1nc(N2CCCCC2)c(C#N)c2c1CCC2 | 513 | -0.1% (inactive) | -91.7% (inactive) | 135 | -1.47 | 0.461 | -0.497 | 1.6e-07% (inactive) | -0.506 (inactive) | -3.4e-06 (inactive) | 0.006 (inactive) | inactive; toxic | -3.52% (inactive) |
| Cc1nn(-c2cccc(Cl)c2)c2c1C(c1ccncc1)C(C#N)=C(N)O2 (stereo not given) | 374 | -13.7% (inactive) | -56% (inactive) | 98.8 | -2.16 | -0.307 | -1.54 | 2.46% (inactive) | -0.382 (inactive) | 4.7e-05 (inactive) | 0.00526 (inactive) | inactive | -1.15% (inactive) |
| COc1cc2c(C(=O)N3CCN(c4ccccc4)CC3)c(C)oc2cc1Br | 539 | -0.9% (inactive) | -65.1% (inactive) | 139 | 1.72 | -0.592 | -0.944 | 10.5% (inactive) | -0.532 (inactive) | -2.7e-05 (inactive) | 0.00643 (inactive) | inactive | 1.23% (inactive) |
| COCCOCCOCCC(=O)NC1CC2CCC1(C)C2(C)C (stereo not given) | 580 | -10.5% (inactive) | 32.9% (inactive) | 158 | 0.451 | -0.414 | -0.476 | 6.51% (inactive) | -0.459 (inactive) | -1.1e-05 (inactive) | 0.00758 (inactive) | inactive | 13.6% (inactive) |
| CC(C)(C)c1cccc(/C=N/O)c1O | 519 | -19.1% (inactive) | -214% (inactive) | 140 | 2.16 | -0.74 | -1.64 | 7.93% (inactive) | -0.526 (inactive) | -2.2e-05 (inactive) | 0.00592 (inactive) | inactive | 9.58% (inactive) |
| CCOC(=O)C(NC=O)(NC(C)(C)C)C(=O)OCC | 520 | -16.1% (inactive) | -227% (inactive) | 188 | -0.692 | 0.27 | 0.909 | -8.95% (inactive) | -0.493 (inactive) | -5.5e-05 (inactive) | 0.00503 (inactive) | inactive | -1.22% (inactive) |
| CC1C[C@@]2(NC(=O)NC2=O)C(C)CN1C (stereo not given in full) | 510 | -6.8% (inactive) | -91.9% (inactive) | 118 | 1.06 | -0.13 | -0.779 | -3.98% (inactive) | -0.499 (inactive) | -0.000117 (inactive) | 0.00539 (inactive) | inactive | 6.02% (inactive) |
| COC(=O)Cn1cc(C(=O)OC)cc(Br)c1=O | 507 | -0.8% (inactive) | -135% (inactive) | 136 | 0.966 | 0.177 | 0.211 | -8.76% (inactive) | -0.539 (inactive) | -3.3e-05 (inactive) | 0.00509 (inactive) | inactive | -6.78% (inactive) |
| Cc1nnc2n(Cc3ccccc3)c(=O)c3c4c(sc3n12)CN(Cc1ccccc1)CC4 | 628 | -8.2% (inactive) | 29.2% (inactive) | 167 | -0.0797 | 0.579 | 0.467 | -7.28% (inactive) | -0.423 (inactive) | -5e-05 (inactive) | 0.00348 (inactive) | inactive | 31.3% (inactive) |
| C=C(Br)Cn1c(CCCC)nc2ccccc21 | 496 | -6.3% (inactive) | -117% (inactive) | 145 | 0.895 | -1.74 | -1.25 | 3.56% (inactive) | -0.492 (inactive) | -0.000115 (inactive) | 0.00483 (inactive) | inactive | 35.5% (inactive) |
| COc1ccc(-c2nnc3sc(-c4ccccc4OC)nn23)cc1 | 615 | -8.4% (inactive) | -30.4% (inactive) | 153 | 0.537 | -0.23 | -1.1 | -11.5% (inactive) | -0.413 (inactive) | -4.4e-05 (inactive) | 0.00877 (inactive) | inactive | 12.7% (inactive) |
| COc1ccc(OCC(O)Cn2c(Nc3cccc(C)c3)nc3c2c(=O)n(C)c(=O)n3C)cc1 (stereo not given) | 514 | -0.2% (inactive) | -160% (inactive) | 139 | 1.7 | -1.51 | -0.035 | 26.3% (inactive) | -0.541 (inactive) | -3.3e-05 (inactive) | 0.00591 (inactive) | inactive | 7.54% (inactive) |
| CN1CCc2nc(SCC(=O)Nc3ccc(Cl)cc3)c(C#N)cc2C1 | 378 | -14.3% (inactive) | -155% (inactive) | 162 | 1.95 | -0.641 | -1.16 | 12.3% (inactive) | -0.422 (inactive) | -0.000135 (inactive) | 0.0059 (inactive) | inactive | 0.323% (inactive) |
| COc1ccccc1-c1nn2c(-c3ccco3)nnc2s1 | 544 | -2.9% (inactive) | -39.4% (inactive) | 162 | 0.365 | -0.311 | -0.198 | -2.47% (inactive) | -0.42 (inactive) | -8.7e-05 (inactive) | 0.00698 (inactive) | inactive | 10.9% (inactive) |
| CCOC(=O)c1cc2cc(OC)ccc2[nH]1 | 596 | -5.3% (inactive) | -44.6% (inactive) | 87.4 | -0.384 | 1.83 | 0.163 | 5.57% (inactive) | -0.497 (inactive) | -9.6e-05 (inactive) | 0.00467 (inactive) | inactive | 26.5% (inactive) |
| COC(=O)c1n[nH]c2ccccc12 | 323 | 0.5% (inactive) | -157% (inactive) | 119 | -0.132 | 0.244 | -1.14 | -0.624% (inactive) | -0.287 (inactive) | -1.1e-05 (inactive) | 0.00523 (inactive) | inactive | 17.4% (inactive) |
| COc1cccc(COc2nc3c(c(=O)n(C)c(=O)n3C)n2C)c1 | 456 | -4.5% (inactive) | -99.3% (inactive) | 164 | -0.352 | 0.147 | -0.806 | -7.28% (inactive) | -0.325 (inactive) | -1.3e-06 (inactive) | 0.00578 (inactive) | inactive | 5.71% (inactive) |
| Cc1coc2c(O)cc3c(c12)OC1(N2CCCCC2)C(=O)NCCCC31 (stereo not given) | 537 | -25.4% (inactive) | -78.3% (inactive) | 144 | -0.8 | 0.13 | 2.15 | -15% (inactive) | -0.515 (inactive) | -4.3e-05 (inactive) | 0.00313 (inactive) | inactive | 19.5% (inactive) |
| c1coc(CNc2ncnc3ccccc23)c1 | 553 | -2.6% (inactive) | 2.7% (inactive) | 155 | 0.847 | -1.11 | 1.51 | 14% (inactive) | -0.479 (inactive) | -0.000192 (inactive) | 0.00559 (inactive) | inactive; toxic | 12.9% (inactive) |
